Results published in ChEMBL document CHEMBL2176910, “Identification of small molecule inhibitors of amyloid β-induced neuronal apoptosis acting through the imidazoline I(2) receptor” (J Med Chem, 2012).
Activity calls are given as the source filed them. No cut-off for these calls is given here.

How the values were obtained:
[1] = Inhibition of radioligand binding to N-methyl D-aspartate receptor phencyclidine binding site at 10 uM
How it was run: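 Radioligand binding panel. Values are average percentages of inhibition of specific binding, measured against potent standard ligands for each target.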

[2] = target: T1, Muscarinic acetylcholine receptor M5 (Homo sapiens) (UniProt P08912); assay: Inhibition of radioligand binding to muscarinic M5 receptor at 10 uM
T1 sequence (whole entry): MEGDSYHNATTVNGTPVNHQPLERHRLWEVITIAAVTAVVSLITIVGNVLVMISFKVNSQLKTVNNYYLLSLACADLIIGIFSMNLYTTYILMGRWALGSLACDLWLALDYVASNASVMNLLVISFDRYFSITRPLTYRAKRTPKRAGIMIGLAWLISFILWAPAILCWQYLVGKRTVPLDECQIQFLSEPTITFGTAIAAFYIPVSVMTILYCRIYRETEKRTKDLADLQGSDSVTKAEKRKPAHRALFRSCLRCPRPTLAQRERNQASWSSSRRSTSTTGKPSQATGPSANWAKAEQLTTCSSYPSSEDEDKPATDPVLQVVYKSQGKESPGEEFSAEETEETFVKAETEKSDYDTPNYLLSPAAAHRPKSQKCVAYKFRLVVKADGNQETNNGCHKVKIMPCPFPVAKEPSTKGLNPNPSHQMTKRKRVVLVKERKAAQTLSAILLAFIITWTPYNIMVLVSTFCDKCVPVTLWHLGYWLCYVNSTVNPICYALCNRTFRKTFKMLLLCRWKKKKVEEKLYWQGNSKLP
How it was run: (§1)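 Part of an in vitro radioligand binding panel. Each target was tested against a potent standard radioligand for that site. The read-out was percent inhibition of specific binding, reported as an average value.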

[3] = species: Mus musculus; assay: Inhibition of imidazole receptor 2 in mouse hippocampal neurons assessed as reduction in tPA-induced Erk1/2 activation at 30 uM pre-incubated for 4 hrs before tPA stimulation by ELISA; details: Hippocampus
How it was run: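 Primary mouse hippocampal neurons were stimulated with tPA (20 μg/mL, 1 h) with or without compound at 30 μM. Phospho-Erk1/2 was measured by ELISA with a phospho-specific antibody and normalized to total Erk1/2. Untreated cultures set the lower limit and tPA alone the upper limit.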

[4] = Displacement of [3H]idazoxan from rat cerebral cortex imidazole receptor 2 in presence of 1 uM yohimbine; format: tissue-based
[5] = tested on: Hippocampal neuron; assay: Neuroprotective activity against Abeta-induced neuronal apoptosis in mouse hippocampal neurons assessed as reduction in total neuronal nuclei level at 30 uM pre-incubated for 4 hrs before Abeta challenge for 72 hrs by immunofluorescence microscopy; format: functional, tissue-based; details: Hippocampus
How it was run: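 Primary mouse hippocampal neurons were exposed to Aβ (20 μM, 72 h) alone or with compound. Double immunofluorescence microscopy was then run for DNA fragmentation (TUNEL, green) and total neuronal nuclei (NeuN, red), with merged images. DNase-treated cells served as positive control.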

[6] = target: T2, 5-hydroxytryptamine receptor 3A (Homo sapiens) (UniProt P46098); assay: Inhibition of radioligand binding to 5HT3 at 10 uM; how it was run: as §1
T2 sequence (whole entry): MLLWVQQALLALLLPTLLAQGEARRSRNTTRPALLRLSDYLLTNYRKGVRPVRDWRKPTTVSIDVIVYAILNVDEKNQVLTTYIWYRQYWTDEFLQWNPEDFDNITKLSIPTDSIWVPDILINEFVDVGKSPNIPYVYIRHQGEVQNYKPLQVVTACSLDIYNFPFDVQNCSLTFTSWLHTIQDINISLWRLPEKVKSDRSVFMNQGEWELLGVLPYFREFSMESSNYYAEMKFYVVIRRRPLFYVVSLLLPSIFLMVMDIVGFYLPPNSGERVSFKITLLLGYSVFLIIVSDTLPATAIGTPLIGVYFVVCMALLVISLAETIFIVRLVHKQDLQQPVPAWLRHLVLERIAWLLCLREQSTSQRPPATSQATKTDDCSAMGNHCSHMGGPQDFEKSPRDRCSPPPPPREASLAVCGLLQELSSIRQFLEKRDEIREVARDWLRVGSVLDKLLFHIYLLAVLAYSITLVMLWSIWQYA

[7] = target: T3, Muscarinic acetylcholine receptor M4 (Homo sapiens) (UniProt P08173); assay: Inhibition of radioligand binding to muscarinic M4 receptor at 10 uM; how it was run: as §1
T3 sequence (whole entry): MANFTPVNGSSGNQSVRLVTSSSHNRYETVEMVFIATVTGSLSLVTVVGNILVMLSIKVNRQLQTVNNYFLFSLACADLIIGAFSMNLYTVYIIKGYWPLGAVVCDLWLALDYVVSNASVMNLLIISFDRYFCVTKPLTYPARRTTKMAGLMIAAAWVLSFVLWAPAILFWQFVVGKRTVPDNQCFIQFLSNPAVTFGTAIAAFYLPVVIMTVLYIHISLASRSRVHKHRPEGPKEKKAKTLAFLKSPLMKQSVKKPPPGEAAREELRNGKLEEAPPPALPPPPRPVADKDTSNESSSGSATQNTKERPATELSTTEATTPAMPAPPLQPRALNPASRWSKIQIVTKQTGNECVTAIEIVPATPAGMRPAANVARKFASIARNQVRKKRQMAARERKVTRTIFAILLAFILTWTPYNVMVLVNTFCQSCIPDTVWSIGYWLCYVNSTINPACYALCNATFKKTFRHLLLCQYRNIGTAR

[8] = target: Kappa-type opioid receptor (Homo sapiens) (UniProt P41145); assay: Inhibition of radioligand binding to KOP receptor at 10 uM; how it was run: as §1
[9] = species: Rattus norvegicus; assay: Displacement of [3H]idazoxan from rat cerebral cortex imidazole receptor 2 at 10 uM in presence of 1 uM yohimbine; format: tissue-based
[10] = target: Nischarin (Homo sapiens, UniProt Q9Y2I1); assay: Inhibition of radioligand binding to imidazole receptor 1
Nischarin, sequence (Q9Y2I1 whole entry): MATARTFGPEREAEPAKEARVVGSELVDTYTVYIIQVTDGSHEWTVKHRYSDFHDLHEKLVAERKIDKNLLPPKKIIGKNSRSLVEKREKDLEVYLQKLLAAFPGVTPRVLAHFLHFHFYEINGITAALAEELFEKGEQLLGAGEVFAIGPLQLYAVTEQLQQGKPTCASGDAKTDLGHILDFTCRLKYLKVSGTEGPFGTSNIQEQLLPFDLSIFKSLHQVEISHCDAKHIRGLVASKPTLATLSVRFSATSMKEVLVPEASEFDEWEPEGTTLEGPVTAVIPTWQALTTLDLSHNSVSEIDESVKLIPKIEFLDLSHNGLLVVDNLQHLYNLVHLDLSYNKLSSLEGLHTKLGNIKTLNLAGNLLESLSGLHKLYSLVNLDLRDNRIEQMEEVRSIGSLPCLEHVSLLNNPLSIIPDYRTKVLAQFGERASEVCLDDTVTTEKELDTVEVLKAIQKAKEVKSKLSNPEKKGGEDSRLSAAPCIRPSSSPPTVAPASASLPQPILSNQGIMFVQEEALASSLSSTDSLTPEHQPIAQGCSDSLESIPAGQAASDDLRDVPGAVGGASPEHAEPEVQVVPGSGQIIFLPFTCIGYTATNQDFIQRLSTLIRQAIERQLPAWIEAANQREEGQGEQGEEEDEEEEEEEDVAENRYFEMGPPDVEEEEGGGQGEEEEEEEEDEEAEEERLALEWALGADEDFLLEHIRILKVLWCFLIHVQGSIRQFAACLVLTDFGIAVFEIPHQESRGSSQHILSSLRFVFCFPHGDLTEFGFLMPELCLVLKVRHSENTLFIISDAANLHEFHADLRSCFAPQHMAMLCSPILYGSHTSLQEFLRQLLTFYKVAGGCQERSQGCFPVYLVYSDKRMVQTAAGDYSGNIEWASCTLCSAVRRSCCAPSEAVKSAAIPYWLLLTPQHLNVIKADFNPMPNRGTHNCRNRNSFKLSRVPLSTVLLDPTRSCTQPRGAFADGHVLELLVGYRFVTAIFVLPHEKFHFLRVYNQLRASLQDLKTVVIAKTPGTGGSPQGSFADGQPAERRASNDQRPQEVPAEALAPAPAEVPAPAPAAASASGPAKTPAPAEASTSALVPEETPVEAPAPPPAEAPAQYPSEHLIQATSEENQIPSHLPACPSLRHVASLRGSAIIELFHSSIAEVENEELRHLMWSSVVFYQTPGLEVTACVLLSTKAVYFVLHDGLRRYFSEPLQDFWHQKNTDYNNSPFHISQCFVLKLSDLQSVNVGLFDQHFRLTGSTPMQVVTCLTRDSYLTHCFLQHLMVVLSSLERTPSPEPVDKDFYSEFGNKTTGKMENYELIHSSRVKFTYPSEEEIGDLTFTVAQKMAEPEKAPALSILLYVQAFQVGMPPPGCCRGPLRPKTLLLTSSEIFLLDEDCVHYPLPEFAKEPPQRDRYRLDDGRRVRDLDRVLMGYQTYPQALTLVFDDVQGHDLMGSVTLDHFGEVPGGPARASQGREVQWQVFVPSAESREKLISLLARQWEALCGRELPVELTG

Kappa-type opioid receptor (Homo sapiens), sequence (P41145 whole entry): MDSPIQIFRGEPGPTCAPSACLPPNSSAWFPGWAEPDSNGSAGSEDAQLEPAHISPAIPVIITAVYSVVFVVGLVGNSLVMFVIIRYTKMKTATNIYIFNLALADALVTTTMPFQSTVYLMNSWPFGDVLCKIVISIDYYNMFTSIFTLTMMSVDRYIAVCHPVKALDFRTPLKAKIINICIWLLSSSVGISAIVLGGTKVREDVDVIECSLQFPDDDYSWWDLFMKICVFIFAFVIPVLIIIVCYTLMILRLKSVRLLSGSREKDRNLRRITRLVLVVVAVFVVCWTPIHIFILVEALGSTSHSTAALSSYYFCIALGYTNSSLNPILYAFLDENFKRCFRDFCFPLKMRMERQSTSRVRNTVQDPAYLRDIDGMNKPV

NCC12CCC3CC(CC3C1)C2 (stereo not drawn)
inhibition [1]: inactive | inhibition [2]: < 20% | inhibition of tPA-induced Erk1/2 activation (active/inactive call) [3]: Active | Ki [4]: 26 µM | Activity [5]: Active | inhibition [6]: < 20% | inhibition [7]: < 20% | inhibition [8]: < 20% | inhibition [9]: 34%

CN(C)C(CN)c1ccccc1Cl (stereo not drawn)
inhibition [1]: inactive | Ki [10]: 5.2 µM | inhibition [2]: < 20% | inhibition of tPA-induced Erk1/2 activation (active/inactive call) [3]: Active | Ki [4]: 14 µM | Activity [5]: Active | inhibition [6]: < 20% | inhibition [7]: < 20% | inhibition [8]: < 20% | inhibition [9]: 43%

CN1CCNC(c2ccccc2)C1 (stereo not drawn)
inhibition [1]: inactive | inhibition [2]: < 20% | inhibition of tPA-induced Erk1/2 activation (active/inactive call) [3]: Active | Ki [4]: 18 µM | Activity [5]: Active | inhibition [6]: < 20% | inhibition [7]: < 20% | inhibition [8]: < 20% | inhibition [9]: 41%
